From PMC5766731 (Clinical Pharmacokinetics, 2017)

Assays:
[1] = Part II safety assessment; type: in vivo, human
How it was run: (§1)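 Safety monitored under ICH-GCP in each part (single 10–300 mg; alternate-day 100–300 mg; 150 mg fasted/fed crossover). Assessments: adverse events coded with MedDRA version 18.0, clinical examinations, frequent vital signs, 12-lead ECGs, clinical laboratory tests, and continuous ECG for 24 h post-dose in parts I and II. Post-dose vs baseline compared by paired two-sided t test, α = 0.05.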

[2] = Part III safety assessment; type: in vivo, human
How it was run: as §1

[3] = tested on: serum erythropoietin (EPO), hemoglobin, hematocrit, reticulocyte count; experiment: Part I pharmacodynamics; type: in vivo, human; conditions: for mean serum EPO C max: placebo 9.6 mIU/L
How it was run: (§2)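 Serum EPO, hemoglobin, hematocrit and reticulocyte count were measured in blood taken before and after oral dosing. Regimens: part I single fasted doses 10–300 mg vs placebo; part II 100–300 mg on Days 1, 3, 5 vs placebo; part III single 150 mg, fasted vs fed, men and women. EPO expressed baseline-corrected. Post-dose vs baseline compared by paired two-sided t test, α = 0.05.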

[4] = Part I safety assessment; type: in vivo, human
How it was run: as §1

[5] = beagle dogs, oral route; cited from earlier work
[6] = after oral dosing across the species tested; cited from earlier work
[7] = tested on: serum erythropoietin (EPO), hemoglobin, hematocrit, reticulocyte count; experiment: Part II pharmacodynamics; type: in vivo, human; conditions: for serum EPO C max: placebo 11.0 mIU/L
How it was run: as §2

[8] = Part II multiple ascending-dose pharmacokinetics; type: in vivo, human; conditions: for t max / AUCt / AUC∞ / Accumulation Index / C max / CL / V z/F_obs / t ½ / λz: part II, N 6; for t max: mean (range) per footnote; for AUCt / AUC∞ / Accumulation Index / C max / CL / V z/F_obs / t ½ / λz: mean ± SD
How it was run: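 Four panels of eight (six drug, two placebo) were dosed orally, fasted, with 100, 150, 200 or 300 mg on Days 1, 3 and 5. Blood was taken pre-dose and at 0.5–36 h after the Day 1 and Day 5 doses, pre-dose and 12, 24 and 36 h after Day 3, and 48 and 72 h after Day 5. Diluted-blood LC-MS/MS (LLOQ 2 ng/mL). Accumulation index was derived.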

[9] = target: PHD enzyme; conditions: read-out: concentration of drug producing 50% inhibition [IC50]; HepG2 cells, HIF stabilization; cited from earlier work
[10] = 100 mg oral on Days 1, 3, 5, Day 1
[11] = 100 mg oral on Days 1, 3, 5, Day 5
[12] = 150 mg oral on Days 1, 3, 5, Day 1
[13] = 150 mg oral on Days 1, 3, 5, Day 5
[14] = 200 mg oral on Days 1, 3, 5, Day 1
[15] = 200 mg oral on Days 1, 3, 5, Day 5
[16] = 300 mg oral on Days 1, 3, 5, Day 1
[17] = 300 mg oral on Days 1, 3, 5, Day 5

In the case of `O=C(O)CNC(=O)c1c(O)c2ccccc2n(OCC2CC2)c1=O` [ZYAN1], the “Adverse events (Test)” value ([1]; MAD 150 mg panel) is reported as “Headache, dizziness”, the “Adverse events (Test)” value ([1]; MAD 200 mg panel) is reported as “Nausea, headache, dizziness, diarrhea, phlebitis” and the “Adverse events (Test)” value ([1]; MAD 300 mg panel) is reported as “Supra ventricular extrasystoles, abdominal pain, diarrhea, contusion, back pain, dizziness, headache, nasal congestion, phlebitis”. For the same compound, the “Adverse events (Test)” value ([1]; MSD 100 mg panel (multiple dose)) was “Headache, dizziness”, the “severity of treatment-related AEs” value ([1]; part II (ZYAN1 and placebo subjects)) was “all grade 1 in severity, with the exception of dizziness in two subjects, which was classified as grade 2 in severity” and the “subjects with AEs possibly related to study treatment” value ([1]; part II, 16 AEs in 11 subjects, placebo 63%) was 46%. The “Adverse events (Test)” value ([2]; Food and sex effect 150 mg panel) was “Palpitation, cellulitis, back pain, musculoskeletal pain, head discomfort, headache (2), folliculitis, cellulitis”, the “total AEs reported” value ([2]; part III crossover, 150 mg) was 11 and the “EPO response vs placebo” value ([3]; doses up to 150 mg) was “not markedly different from placebo”. For the same compound, the “mean serum EPO C max” value ([3]; single dose 10 mg) was 6.6 mIU/L, the “mean serum EPO C max” value ([3]; single dose 300 mg) was 79.9 mIU/L and the “initiation of EPO rise after ZYAN1 administration” value ([3]; single dose, as early as) was 6 h. For the same compound, the “hemoglobin increase observed in most of the subjects” value ([3]; single dose, more consistent from 100 mg and above) was > 0.5 gm%, the “Adverse events (Test)” value ([4]; SAD 25 mg panel) was “Rhinorrhea, right lower wisdom tooth pain, sore throat” and the “Adverse events (Test)” value ([4]; SAD 50 mg panel) was “Dizziness, headache, chest pain, Diarrhea, upper respiratory tract infection”. For the same compound, the “Adverse events (Test)” value ([4]; SAD 100 mg panel) was “Dizziness, headache, lethargy, nausea, throat irritation, increase in AST, hyperkalemia”, the “Adverse events (Test)” value ([4]; SAD 200 mg panel) was “Back pain” and the “drug-related serious adverse events” value ([4]; all study parts) was “No drug-related serious adverse events were reported”. The “severity of AEs possibly related to study treatment” value ([4]; part I) was “grade 1”, the “subjects with AEs possibly related to study treatment” value ([4]; part I, nine AEs in six subjects, placebo 21%) was 14% and the tolerability ([4]; single and multiple oral ascending doses) was “well-tolerated”. The “tolerated dose, single-dose study” value [5] was “up to 75 mg/kg”, the “oral absorption and bioavailability” value [6] was “well-absorbed and highly bioavailable” and the “lag in time to EPO C max from pharmacokinetic t max” value ([7]; multiple dosing, similar to single dosing) was 6 to 8 h. For the same compound, the “serum EPO C max” value ([7]; part II, 100 mg on Days 1, 3, 5) was 14.4 mIU/L, the “serum EPO C max” value ([7]; part II, 300 mg on Days 1, 3, 5) was 60.5 mIU/L and the “hemoglobin increase on any timepoint, seen in more subjects than placebo” value ([7]; part II, higher threshold) was > 1.0 gm%. For the same compound, the “median t max, range” value ([8]; 100, 150, 200, 300 mg, first or fifth day of dosing) was 1.5 to 3.0 h, the “accumulation of the drug” value ([8]; after first and third dose of 100, 150, 200, 300 mg, alternate-day dosing) was “no accumulation of the drug was observed” and the “mean terminal t ½” value ([8]; in vivo) was “approximately 10 h”. The t max [8, 10] was 2.00 (1.00–3.00) h, the AUCt [8, 10] was 36,885.130 ± 11,488.927 h·ng/mL and the “AUC∞” value [8, 10] was 38,817.512 ± 13,184.682 h·ng/mL. The “Accumulation Index” value [8, 10] was 1.027 ± 0.018, the C max [8, 10] was 6549.000 ± 1567.979 ng/mL and the CL [8, 10] was 2834.521 ± 775.188 mL/h. For the same compound, the V z/F_obs [8, 10] was 34,916.562 ± 8463.050 mL, the “t ½” value [8, 10] was 8.811 ± 1.869 h and the λz [8, 10] was 0.082 ± 0.020 h⁻¹. The t max [8, 11] was 2.00 (1.50–2.50) h, the AUCt [8, 11] was 39,690.467 ± 11,051.227 h·ng/mL and the “AUC∞” value [8, 11] was 40,102.984 ± 11,276.275 h·ng/mL. The “Accumulation Index” value [8, 11] was 1.106 ± 0.128, the C max [8, 11] was 6566.667 ± 1525.703 ng/mL and the CL [8, 11] was 2744.020 ± 798.472 mL/h. The V z/F_obs [8, 11] was 47,571.130 ± 18,996.205 mL, the “t ½” value [8, 11] was 12.968 ± 6.654 h and the λz [8, 11] was 0.065 ± 0.029 h⁻¹. The t max [8, 12] was 1.50 (1.00–3.50) h, the AUCt [8, 12] was 59,780.215 ± 8539.865 h·ng/mL and the “AUC∞” value [8, 12] was 62,811.249 ± 10,222.543 h·ng/mL. For the same compound, the “Accumulation Index” value [8, 12] was 1.025 ± 0.026, the C max [8, 12] was 8185.667 ± 1215.600 ng/mL and the CL [8, 12] was 2487.695 ± 399.669 mL/h. The V z/F_obs [8, 12] was 29,315.063 ± 6213.656 mL, the “t ½” value [8, 12] was 8.390 ± 2.431 h and the λz [8, 12] was 0.088 ± 0.025 h⁻¹. The t max [8, 13] was 1.75 (0.50–3.00) h, the AUCt [8, 13] was 65,307.036 ± 9629.912 h·ng/mL and the “AUC∞” value [8, 13] was 65,706.064 ± 9748.640 h·ng/mL. The “Accumulation Index” value [8, 13] was 1.043 ± 0.026, the C max [8, 13] was 8657.000 ± 1190.575 ng/mL and the CL [8, 13] was 2398.514 ± 378.402 mL/h. For the same compound, the V z/F_obs [8, 13] was 34,943.264 ± 6986.821 mL, the “t ½” value [8, 13] was 10.205 ± 2.013 h and the λz [8, 13] was 0.070 ± 0.015 h⁻¹. For the same compound, the t max [8, 14] was 2.00 (1.50–3.50) h, the AUCt [8, 14] was 85,040.673 ± 12,019.503 h·ng/mL and the “AUC∞” value [8, 14] was 88,180.063 ± 13,633.711 h·ng/mL. For the same compound, the “Accumulation Index” value [8, 14] was 1.017 ± 0.019, the C max [8, 14] was 13,203.333 ± 2762.033 ng/mL and the CL [8, 14] was 2344.752 ± 361.388 mL/h. For the same compound, the V z/F_obs [8, 14] was 25,167.492 ± 5973.588 mL, the “t ½” value [8, 14] was 7.573 ± 2.103 h and the λz [8, 14] was 0.097 ± 0.024 h⁻¹. For the same compound, the t max [8, 15] was 1.75 (0.50–2.50) h, the AUCt [8, 15] was 77,994.986 ± 21,218.895 h·ng/mL and the “AUC∞” value [8, 15] was 78,368.940 ± 21,616.249 h·ng/mL. The “Accumulation Index” value [8, 15] was 1.033 ± 0.018, the C max [8, 15] was 12,388.333 ± 1607.376 ng/mL and the CL [8, 15] was 2758.333 ± 677.108 mL/h. The V z/F_obs [8, 15] was 36,889.057 ± 5339.335 mL, the “t ½” value [8, 15] was 9.534 ± 1.467 h and the λz [8, 15] was 0.074 ± 0.012 h⁻¹. The t max [8, 16] was 3.00 (1.50–3.500) h, the AUCt [8, 16] was 118,269.238 ± 28,910.037 h·ng/mL and the “AUC∞” value [8, 16] was 123,020.455 ± 32,873.290 h·ng/mL. For the same compound, the “Accumulation Index” value [8, 16] was 1.017 ± 0.011, the C max [8, 16] was 19,286.667 ± 4086.434 ng/mL and the CL [8, 16] was 2608.681 ± 641.704 mL/h. For the same compound, the V z/F_obs [8, 16] was 29,476.605 ± 6045.099 mL, the “t ½” value [8, 16] was 7.968 ± 1.106 h and the λz [8, 16] was 0.088 ± 0.011 h⁻¹. The t max [8, 17] was 1.75 (1.00–2.00) h, the AUCt [8, 17] was 105,472.355 ± 19,487.237 h·ng/mL and the “AUC∞” value [8, 17] was 105,772.678 ± 19,542.028 h·ng/mL. The “Accumulation Index” value [8, 17] was 1.033 ± 0.022, the C max [8, 17] was 16,450.000 ± 3422.484 ng/mL and the CL [8, 17] was 2992.073 ± 697.789 mL/h. The V z/F_obs [8, 17] was 41,797.611 ± 17,743.925 mL, the “t ½” value [8, 17] was 9.445 ± 1.819 h and the λz [8, 17] was 0.076 ± 0.015 h⁻¹. The IC50 [9] was 11.2 µM.
